Measurements collected from several papers.
Protocols differ between the studies behind these lines.

SMILES | species | matrix | route | dose | setting | endpoint | result
C=CS(=O)(=O)c1ccc(Nc2nc(OCC3CCCCC3)c3nc[nH]c3n2)cc1 | male BALB/c mouse | plasma | intravenous | 20 mg/kg | single dose | Cmax | 534 ng/mL
Cc1ccc(C(=O)Nc2ccc(CN3CCN(C)CC3)c(C(F)(F)F)c2)cc1C#Cc1cnc2[nH]ncc2c1 | human | plasma | oral | 40 mg | single dose, healthy volunteers | Vd/F | 5370 L
Nc1ncn([C@H]2C[C@H](O)[C@@H](CO)O2)c(=O)n1 | female C57BL/6 mouse | plasma | intravenous | 0.4 mg/kg | – | Cmax | 319 ng/mL
CC[C@H](C)CCCCC(=O)N[C@@H](CCN)C(=O)N[C@H](C(=O)N[C@@H](CCN)C(=O)N[C@H]1CCNC(=O)[C@H]([C@@H](C)O)NC(=O)[C@H](CCN)NC(=O)[C@H](CCN)NC(=O)[C@H](CC(C)C)NC(=O)[C@@H](Cc2ccccc2)NC(=O)[C@H](CCN)NC1=O)[C@@H](C)O | human | plasma | intravenous | 0.75 mg/kg | single dose, infusion | Vd | 20.2 L
CCN1CCN(Cc2ccc(NC(=O)c3ccc(C)c(NC(=O)c4cncc(-c5cccs5)c4)c3)cc2C(F)(F)F)CC1 | mouse | plasma | intraperitoneal | 15 mg/kg | single dose | Cmax | 582 ng/mL
Cl.[2H]C([2H])([2H])CC(=O)c1cnc(NC(=O)C2CC2)cc1Nc1cccc(-c2ncn(C([2H])([2H])[2H])n2)c1OC | human | plasma | oral | 20 mg | multiple doses, once daily, fasted | Vd/F | 240 L
CC(=O)O[C@@]12CO[C@@H]1C[C@H](O)[C@@]1(C)C(=O)[C@H](O)C3=C(C)[C@@H](OC(=O)[C@H](O)[C@@H](NC(=O)OC(C)(C)C)c4ccccc4)C[C@@](O)([C@@H](OC(=O)c4ccccc4)[C@H]21)C3(C)C | male Kunming mouse | liver | oral | 20 mg/kg | – | Cmax | 18.9 ng/g
CNC(=O)n1ccc2cc(Oc3ccnc(NC(=O)c4ccc(C5CCN(CCO)CC5)cc4)c3)c(OCCOC)cc21 | human | plasma | oral | 35 mg | single dose, fed, healthy volunteers | Vd/F | 14300 L
NC(=S)NN=Cc1ncccc1N | human | plasma | oral | 100 mg | – | Vd/F | 205 L
Cn1cc(Nc2nc(N)nc(-c3cccc(-n4ccc5cc(C6CC6)cc(F)c5c4=O)c3CO)n2)cn1 | human | plasma | oral | 300 mg | single dose, fasted | Vd/F | 422 L
